Sampled rows, rich in hits. Any-hit rate of the full collection: about 3%.
CASP6 VEID inh – inhibitors of human caspase-6 | P55212 | purified caspase-6, Z-VEID-R110 cleavage fluorescence | inhibition, % at 12.5 µM | 0.53% of 350,000 active | AID 686996;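 active = mean inhibition across replicates at least about 35%, with every replicate also reaching that limit, limit read from the data; inconclusive = only one of the two criteria met; inactive = neither criterion met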;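 also: 0% = median of neutral control wells and 100% = no fluorescence left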
Wnt act – activates Wnt/beta-catenin signaling in a reporter cell assay; 1.2% of 300,000 active; activator, plate reader; AID 743398; activation, % at 9.35 µM; in the data active = activation above about 30%, passing the limit was not always enough; inconclusive = no clear call, values can overlap the other calls;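 also: 0% = neutral control wells and 100% = positive control wells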
Xi reactivation – reactivates the inactive X chromosome in mouse fibroblasts; 0.055% of 360,000 active; XiGFP mouse fibroblasts, % GFP-positive cells imaging, 3 d; cells co-treated with 5-aza-dC sensitizer; scaled so ellipticine positive control = 100%; activation, % at 7.58 µM; AID 743238;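 active = mean normalized replicate activation at least 10% and every replicate at or above 10%; inconclusive = only one of the two criteria met; inactive = mean below 10% and not all replicates reach 10%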;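 also: 0% = median of on-plate neutral control wells and 100% = ellipticine 6 µM median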
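Material: XiGFP fibroblasts, SV40-immortalized. Buffer or medium: DMEM plus 5-aza-dC sensitizer. Compound: single concentration per compound, delivered by pin transfer. Times: 3 days compound exposure. Controls: ellipticine 6 µM.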
NSD2 inh – NSD2 (human) methyltransferase inhibition; O96028; NSD2 peptide methylation, AlphaScreen, 120 min; inhibition, % at 12.5 µM; 0.54% of 310,000 active; AID 743445; in the data active = inhibition above about 50%
Target sequence (O96028 whole entry, looked up): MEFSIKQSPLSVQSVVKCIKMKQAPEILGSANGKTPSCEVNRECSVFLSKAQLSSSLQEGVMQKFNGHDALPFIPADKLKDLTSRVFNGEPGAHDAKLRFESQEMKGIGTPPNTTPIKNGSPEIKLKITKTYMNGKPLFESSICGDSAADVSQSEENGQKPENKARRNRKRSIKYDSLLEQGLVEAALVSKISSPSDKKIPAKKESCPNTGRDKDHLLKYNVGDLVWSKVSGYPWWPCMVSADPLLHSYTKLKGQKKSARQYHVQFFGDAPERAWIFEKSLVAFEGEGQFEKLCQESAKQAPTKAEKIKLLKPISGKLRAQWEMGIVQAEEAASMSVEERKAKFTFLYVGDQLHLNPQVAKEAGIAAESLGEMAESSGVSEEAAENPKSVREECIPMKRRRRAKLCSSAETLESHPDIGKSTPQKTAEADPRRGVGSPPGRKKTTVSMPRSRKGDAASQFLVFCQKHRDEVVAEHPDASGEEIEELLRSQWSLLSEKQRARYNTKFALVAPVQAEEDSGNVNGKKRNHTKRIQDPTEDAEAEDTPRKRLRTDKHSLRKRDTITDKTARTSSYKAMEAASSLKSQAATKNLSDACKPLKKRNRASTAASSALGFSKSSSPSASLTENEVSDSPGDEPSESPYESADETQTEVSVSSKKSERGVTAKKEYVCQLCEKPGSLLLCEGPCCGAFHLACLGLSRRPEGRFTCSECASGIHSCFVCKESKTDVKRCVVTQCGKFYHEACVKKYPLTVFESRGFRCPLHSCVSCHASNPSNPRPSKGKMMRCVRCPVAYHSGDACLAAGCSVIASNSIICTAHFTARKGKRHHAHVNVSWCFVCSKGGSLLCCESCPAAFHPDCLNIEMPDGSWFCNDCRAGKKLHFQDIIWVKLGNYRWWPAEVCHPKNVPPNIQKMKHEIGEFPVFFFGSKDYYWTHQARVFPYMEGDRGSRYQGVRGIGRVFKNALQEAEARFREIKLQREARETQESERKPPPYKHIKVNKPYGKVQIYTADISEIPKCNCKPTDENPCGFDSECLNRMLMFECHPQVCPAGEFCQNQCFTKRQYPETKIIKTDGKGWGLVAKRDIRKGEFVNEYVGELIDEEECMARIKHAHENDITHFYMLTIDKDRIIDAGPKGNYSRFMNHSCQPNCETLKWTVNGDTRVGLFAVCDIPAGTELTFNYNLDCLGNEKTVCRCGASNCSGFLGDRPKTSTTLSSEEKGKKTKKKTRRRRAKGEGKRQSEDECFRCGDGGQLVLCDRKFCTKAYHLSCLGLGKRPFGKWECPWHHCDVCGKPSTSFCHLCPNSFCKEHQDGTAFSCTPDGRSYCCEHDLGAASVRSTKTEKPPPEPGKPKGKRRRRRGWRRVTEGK
MITF TRPM1 HTS – activators of MITF-driven TRPM1 promoter activity in SK-MEL-5 cells; AID 588334; SK-MEL-5 TRPM1-promoter luciferase, 24 h; % of positive control, neutral wells = 0; 0.75% of 300,000 active; activation, % at 12.5 µM;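 active = mean activation of at least 80% with every replicate also reaching 80%; inconclusive = mean reaches 80% but some replicate falls short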;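 also: 0% = neutral control wells and 100% = parthenolide positive control wells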
esBAF inh – inhibitors of esBAF chromatin remodeling in mouse ES cells. Bmi1-luciferase knock-in reporter, 24 h; 100% = twice the neutral-well signal. reporter increase, % at 12.5 µM. 2% of 350,000 active; in the data active = activation above about 40%; inconclusive = no clear call, values can overlap the other calls;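 also: 0% = median of the plate's neutral control wells and 100% = double that signal; a rise in the Bmi1 reporter signal indicates esBAF inhibition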
Starred values were filed as active, the others as inactive; ? = inconclusive; . = no result given.

SMILES | CASP6 VEID inh | Wnt act | Xi reactivation | NSD2 inh | MITF TRPM1 HTS | esBAF inh
C[C@@H]1CN([C@H](C)CO)C(=O)c2cccc(NC(=O)c3cnccn3)c2O[C@@H]1CN(C)C(=O)NC1CCCCC1 | . | . | 0 | . | . | -2
O=c1c(-c2cnn(-c3ccccc3)c2)coc2cc(O)ccc12 | . | . | . | -3 | 76 | 105*
CO[C@@H]1CN(C)C(=O)c2ccc(NC(=O)C3CC3)cc2OC[C@@H](C)N(C)C[C@H]1C | 99* | . | 0 | . | . | 1
COc1ccc(/C=C2\COc3ccccc3C2=O)c(OC)c1 | -1 | -5 | 0 | 4 | 37 | 63*
CCCCNC(=O)C1C(c2ccc(C(F)(F)F)cc2)=Nc2ccccc2N1C(=O)c1ccc2nc(C)[nH]c2c1 (centres undefined) | 40* | 6 | 0 | . | . | .
CC(=O)c1ccc(NC(=O)Nc2ccc3c(c2)nc(C)n3C)cc1 | 1 | 7 | 0 | -6 | 85* | .
O=C1c2ccccc2C(=O)c2c([N+](=O)[O-])ccc(O)c21 | 38* | 12 | 0 | 14 | . | .
C[C@H]1CCCCO[C@@H](CN(C)C(=O)NC2CCCCC2)[C@@H](C)CN([C@@H](C)CO)C(=O)c2cc(NS(=O)(=O)c3cn(C)cn3)ccc2O1 | 1 | . | 0 | . | . | 3
O=C(NC1=NCCS1)c1ccc(OCC2CCCO2)cc1 (centres undefined) | . | 40* | . | -1 | 28 | -3
CCCc1ccc(-c2cc(NC(=O)CSc3n[nH]c(N)n3)n(-c3ccccc3)n2)cc1 | . | . | . | 10 | ? | 64*
C=CCC1(CC=C)CCCN1C(=O)C1CCC(=O)N(CCc2ccc(OC)cc2)C1 (centres undefined) | -1 | 20 | 0 | -4 | 48 | 69*
Cc1ccc(NC(=O)C(=O)c2c[nH]c3ccccc23)cc1 | 0 | 64* | 0 | 1 | . | 20
c1ccc2c(c1)CCc1c(-c3ccncc3)n[nH]c1-2 | 2 | 44* | 0 | 8 | -14 | 33
O=C(O)c1cc(Cl)ccc1-c1ccc(/C=C/c2cc(C(F)(F)F)[nH]c(=O)n2)o1 | 45* | 0 | 0 | 47 | 9 | .
Brc1ccc(-c2nnc(-c3cccc(Br)c3)o2)cc1 | . | . | . | -1 | 78 | .
CC1(C)CC(=O)/C(=N/Nc2ccc(Cl)cc2)CO1 | 0 | 52* | 0 | 4 | 69 | 55*
CCOCc1nnc(NC(=O)c2ccc(OC)cc2)s1 | . | . | . | 0 | 37 | 53*
O=C(Nc1nc2ccsc2c(=O)s1)c1ccco1 | 37* | 43* | 0 | 4 | . | .
CC1CCCCC1NCC#CCOc1ccc(Cl)cc1 (centres undefined) | 0 | -3 | 0 | 2 | 9 | -13
CCC(=O)Nc1ccc2c(c1)C(=O)N(C)[C@H]1CC[C@H](CC(=O)O)O[C@@H]1CO2 | -5 | . | 0 | . | . | 2
C[C@H]1CN([C@@H](C)CO)C(=O)c2cc(NS(=O)(=O)c3ccc(Cl)cc3)ccc2O[C@H]1CN(C)S(=O)(=O)c1ccc(F)cc1 | 1 | . | 0 | . | . | -2
Cc1oc2cc(O)ccc2c(=O)c1-c1cnn(-c2ccccc2)c1 | . | . | . | 0 | 5 | 34
Clc1ccccc1Nc1nc(NCc2ccccc2)nc2ccsc12 | 2 | -1 | 0 | -2 | . | -16
COc1ccc(NC(=O)N[C@@H]2CC[C@H](CC(=O)NC3CCCCC3)O[C@@H]2CO)cc1 | -1 | . | 0 | . | . | 0
COc1cccc(NC(=O)C[C@H]2CC[C@H]3[C@H](COc4ccc(NC(=O)C5CCCC5)cc4C(=O)N3C)O2)c1 | . | . | 0 | . | . | .
SMILES | CASP6 VEID inh | Wnt act | Xi reactivation | NSD2 inh | MITF TRPM1 HTS | esBAF inh
COc1ccccc1C#Cc1ccc([C@H]2[C@H](CO)N3CCCCN(C(=O)C4CC4)C[C@@H]23)cc1 | 0 | . | . | . | . | .
CCCc1noc(-c2ccc(-c3ccccc3)cc2)n1 | . | 39* | . | -7 | . | 33
O=C(C[C@H]1CC[C@@H](NC(=O)Nc2ccc(C(F)(F)F)cc2)[C@@H](CO)O1)NCCN1CCCC1 | -1 | . | 0 | . | . | -3
CO[C@@H](CN(C)C(=O)c1ccccc1F)[C@@H](C)CN([C@@H](C)CO)S(=O)(=O)c1ccccc1 | 1 | . | 0 | . | . | 1
O=C(NCC1CC1)[C@H]1[C@H](CO)[C@H]2Cn3c(ccc(C4=CCCCC4)c3=O)[C@H]2N1Cc1ccccc1F | 1 | . | 0 | . | . | 5
O=C(N/N=C/c1ccc(Br)s1)c1ccccc1[N+](=O)[O-] | . | -1 | . | 3 | 3 | 5
COC(=O)[C@]12C[C@H](CC(=O)NCc3ccc(C)o3)C(=O)N(Cc3ccccc3)C1=C[C@H](C1CCCC1)O[C@@H]2C | 66* | -1 | 0 | . | . | .
COc1ccc2c3c(n(C)c2c1)[C@@H](CO)N(Cc1ccc2c(c1)OCO2)CC31CCN(C(=O)C2CC2)CC1 | . | . | 0 | . | . | .
COc1cc(OC)cc(C(=O)NNC(=O)CNC(=O)c2cccs2)c1 | 62* | -1 | 0 | -3 | -13 | -6
Cc1ccc(S(=O)(=O)N(C)c2ccc(C)c([N+](=O)[O-])c2)cc1 | 1 | ? | 21* | 0 | -5 | .
CNc1cc(-c2cc(OC)ccc2OC)ncn1 | -3 | . | 0 | -1 | . | 3
COc1cc([N+](=O)[O-])c(OC)cc1Nc1ccccc1C(=O)O | 29 | -1 | 0 | 15 | . | .
c1ccc(N=NC2=NN(c3ccccc3)CS2)cc1 | -1 | 54* | 0 | 27 | . | .
C[C@H]1CC=CC[C@H](c2ccc3c(c2)OCO3)NC(=O)[C@H](Cc2ccccc2)N(C)C(=O)c2ccccc2O1 (mixture of isomers) | . | . | 0 | . | . | .
O=C(N[C@H]1CC[C@@H](CCn2cc(C3(O)CCCC3)nn2)O[C@H]1CO)c1ccccc1F | 1 | . | 0 | . | . | 6
O=C(c1cnccn1)N1CC(=O)N2[C@H](CO)[C@@H](c3ccc(C4=CCCCC4)cc3)[C@@H]2C1 | 1 | . | 0 | . | . | .
O=C(Nc1nc2cc3c(cc2s1)OCCO3)c1ccc([N+](=O)[O-])o1 | 2 | 51* | 0 | 0 | -34 | 20
N#CCc1ccc(NC(=O)Nc2cccc3ccccc23)cc1 | . | . | . | 3 | 16 | 49*
c1ccc(CNc2ncnc3c2ncn3C2CCCCO2)cc1 (centres undefined) | . | 19 | . | -2 | 68 | 46*
COc1ccc(Cc2c(-c3cccc(Br)c3)nc3ccc(Cl)cn23)c(C)c1 | 1 | 14 | 0 | . | . | 58*
CC(C)CC#Cc1cnc2c(c1)C(=O)N([C@H](C)CO)C[C@@H](C)[C@H](CN(C)C(=O)C1CCOCC1)O2 | 0 | . | -1 | . | . | 2
O=C(COc1ccccc1Br)c1ccc(O)cc1O | 5 | 3 | . | 0 | 7 | 10
Cc1cc(C(=O)CSc2n[nH]c(N)n2)c(C)n1-c1cccc(F)c1 | 1 | -2 | . | 7 | 30 | 32
CC(C)C(=O)Nc1nc(-c2ccc3c(c2)CCN3C(=O)C2CC2)cs1 | -7 | 2 | 0 | 2 | 45 | 36
COc1ccc(/C=N/Nc2nc3ccccc3s2)cc1O | 3 | 23 | 0 | 0 | 3 | .
O=C(Nc1ccccc1)NC1CCCCCCC1 | -4 | 8 | 0 | -2 | . | .

High-throughput results as filed in PubChem BioAssay.
